Only some compounds are listed: those with a hit (about 1.7% of all), similar ones and a draw of the others.
Rtt109 HAT inh – inhibitors of C. albicans Rtt109/Vps75 HAT, primary screen, biochemical, ThioGlo CoA-SH fluorescence, plate reader. Histone acetyltransferase RTT109 (Candida albicans (strain SC5314 / ATCC MYA-2876)), …. purified Rtt109/Vps75, 4 h. inhibition, % at 34.9 µM. 330,000 compounds, 0.16% hits. AID 540336, 2011;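 active = inhibition of at least 50% in every replicate; inconclusive = best replicate reaches 50% inhibition but some replicates fall short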
Target sequence (Q5AAJ8 whole entry, looked up): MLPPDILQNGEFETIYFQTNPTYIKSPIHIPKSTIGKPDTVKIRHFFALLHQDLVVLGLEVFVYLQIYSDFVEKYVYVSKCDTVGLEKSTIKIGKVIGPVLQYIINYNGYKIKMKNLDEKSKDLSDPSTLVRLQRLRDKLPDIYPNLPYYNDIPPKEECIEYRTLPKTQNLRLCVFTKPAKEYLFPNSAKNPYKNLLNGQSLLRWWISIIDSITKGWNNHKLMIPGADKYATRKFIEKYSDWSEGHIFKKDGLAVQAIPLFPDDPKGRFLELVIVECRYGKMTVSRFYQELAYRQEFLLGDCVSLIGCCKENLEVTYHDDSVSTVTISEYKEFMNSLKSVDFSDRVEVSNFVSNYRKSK
SKKanGAS inh – S. pyogenes SKKanGAS growth inhibitors in kanamycin, primary screen, streptokinase expression inhibitor project, SKKanGAS strain, BacTiter-Glo luminescence; inhibition, % at 7.5 µM; 300,000 compounds, 1.3% hits; 6 h; AID 1662, 2009;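 active = mean replicate score, as percent of positive control median, at least 50; inconclusive = mean below 50 but one replicate at or above 50; inactive = mean and every replicate below 50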;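 also: strain carries kanamycin resistance gene driven by streptokinase promoter and grows in 40 µg/ml kanamycin; loss of luminescence reflects streptokinase promoter inhibition or plain growth inhibition; 0% = median of DMSO wells and 100% = positive control at its reference dose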
CSC inhib – cancer stem cell viability inhibitors, primary screen, luminescence; inhibition, % at 7.5 µM; cancer stem cell-like cells viability; AID 2717, 2010; 300,000 compounds, 1.1% hits; in the data active = inhibition above about 75%; inconclusive = no clear call, values can overlap the other calls; tested in HMLE shEcad cells
FN deposit inh – inhibitors of fibronectin matrix deposition, primary screen, AH1F cells, Alexa488-fibronectin fluorescence, plate reader; AH1F fibroblasts, overnight; inhibition, % at 12.6 µM; 350,000 compounds, 0.086% hits; AID 743247, 2014;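 active = mean inhibition across replicates of 30% or more, regardless of how many single replicates reach that level; inconclusive = mean under 30% yet at least half of replicates reach 30%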;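 also: positive control wells lacked labelled fibronectin entirely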
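Material – AH1F fibroblast monolayer, labelled fibronectin deposition · Reagent – labelled fibronectin 24 nM · Timing – 1 h adhesion, overnight exposure · Measured by – fluorescence at 485 nm excitation, 525 nm emission · Read-out – inhibition of fibronectin deposition signal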
PglD DTNB – C. jejuni PglD acetyltransferase inhibitors, primary screen, biochemical, DTNB colorimetric, single point; UDP-N-acetylbacillosamine N-acetyltransferase PglD (Campylobacter jejuni); purified PglD enzyme, DTNB colorimetric CoA detection; inhibition, % at 12.5 µM; 360,000 compounds, 0.098% hits; AID 602405, 2012; in the data active = inhibition above about 16%, passing the limit was not always enough; inconclusive = no clear call, values can overlap the other calls
PfHsp90 set2 – growth inhibition of PfHsp90-expressing yeast, primary screen, antimalarial PfHsp90 inhibitor project, S. cerevisiae, BacTiter-Glo luminescence, single point, set 2 | 310,000 compounds, 0.32% hits | AID 504621, 2011 | BacTiter-Glo ATP, 48 h; yeast lacking PDR1 and PDR3 efflux regulators | inhibition, % at 9.4 µM;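 active = every replicate shows inhibition above about 80%, whatever the replicate mean, limit read from the data; inconclusive = mean inhibition reaches the set limit but some replicate falls short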;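 also: 0% = DMSO neutral controls and 100% = 20 µM radicicol positive controls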
* marks the source's active call; other numbers are inactive results.

For C[C@@H]1CN([C@@H](C)CO)C(=O)c2cc(NC(=O)Nc3ccc(F)cc3)ccc2O[C@@H]1CN(C)Cc1ccc(Oc2ccccc2)cc1 the results were Rtt109 HAT inh -0.6, CSC inhib 137.4*, FN deposit inh -14.0, PglD DTNB -2.3 and PfHsp90 set2 3.2.
O=C(NC(=S)NNC(=O)c1ccccc1O)c1cccs1 was read as Rtt109 HAT inh -3.0, SKKanGAS inh 90.2*, FN deposit inh 3.8, PglD DTNB -1.7 and PfHsp90 set2 24.0.
Screening O=C(NCc1nc(-c2ccc(C(F)(F)F)cc2)no1)Nc1ccc(OC(F)(F)F)cc1 returned Rtt109 HAT inh 1.5, SKKanGAS inh 23.5, CSC inhib 109.2*, FN deposit inh -0.6, PglD DTNB -3.1 and PfHsp90 set2 1.6.
O=S(=O)(N[C@@H]1CC[C@H](CCn2cc(-c3cccnc3)nn2)O[C@@H]1CO)c1ccc(Cl)cc1 was read as FN deposit inh -12.1 and PglD DTNB -1.8.
Brc1ccc(-c2ccc(/C=N/Nc3nncc(-c4ccccc4)n3)o2)cc1 was read as Rtt109 HAT inh 1.0, SKKanGAS inh 5.5, CSC inhib -7.1, FN deposit inh 1.6, PglD DTNB 11.0 and PfHsp90 set2 -20.1.
Screening COc1ccc(NC(=O)Nc2ccc3c(c2)C(=O)N([C@@H](C)CO)C[C@@H](C)[C@@H](CN(C)C(=O)NC2CCCCC2)OCCCC[C@H](C)O3)cc1 returned PglD DTNB -1.0.
For CCCC1CCC(c2ccc(/C(N)=N/O)cc2)CC1 (centres undefined) the results were Rtt109 HAT inh 0.9, SKKanGAS inh 14.0, CSC inhib 13.4, FN deposit inh 3.0 and PfHsp90 set2 91.5*.
`Cc1nn(Cc2ccc(C(=O)Nc3nc4c(C)cccc4s3)o2)c(C)c1Br` gave Rtt109 HAT inh -18.6, SKKanGAS inh 57.6*, CSC inhib -10.8, PglD DTNB -1.1 and PfHsp90 set2 -6.7.
For COc1cc(OC)cc(C(=O)Nc2nc3ccccc3[nH]2)c1 the results were Rtt109 HAT inh -4.2, SKKanGAS inh 59.0*, CSC inhib 4.7 and PfHsp90 set2 24.7.
Screening Cc1ccc2sc(N(CCCN(C)C)C(=O)c3ccc(S(=O)(=O)N4CCCCCC4)cc3)nc2c1C returned Rtt109 HAT inh inconclusive, SKKanGAS inh -3.7, CSC inhib 77.1*, FN deposit inh -4.2, PglD DTNB -1.8 and PfHsp90 set2 4.1.
For Cc1ccc(S(=O)(=O)Nc2ccc3c(c2)C(=O)N([C@H](C)CO)C[C@H](C)[C@H](CN(C)S(=O)(=O)c2cccs2)O3)cc1 the results were PglD DTNB 3.6.
For COc1ccc(CNC(=O)c2nc(S(=O)(=O)Cc3ccccc3)ncc2Cl)cc1 the results were Rtt109 HAT inh inconclusive, SKKanGAS inh -5.2, CSC inhib -7.9, FN deposit inh 28.6, PglD DTNB 2.9 and PfHsp90 set2 9.3.
COc1cccc(-c2cc(C(F)(F)F)nc(N3CCCCC3)n2)c1 was read as Rtt109 HAT inh -6.2, SKKanGAS inh 57.5*, CSC inhib 24.4, FN deposit inh -1.0 and PglD DTNB -5.7.
CC(=O)OCC1=C(C(=O)O)N2C(=O)C(NC(=O)C(C)Cn3cc(Cl)cn3)C2SC1 (centres undefined) was read as Rtt109 HAT inh 10.7, SKKanGAS inh 114.8*, CSC inhib -9.1, FN deposit inh -10.9 and PfHsp90 set2 -29.9.
For CCCCNC(=S)NCC(c1ccccc1)c1c[nH]c2ccccc12 (centres undefined) the results were Rtt109 HAT inh -16.5, SKKanGAS inh 20.4, CSC inhib 6.9, FN deposit inh 7.9, PglD DTNB 6.7 and PfHsp90 set2 -2.1.
`O=C(O)c1ccccc1Nc1cc(Cl)c2nonc2c1[N+](=O)[O-]` gave Rtt109 HAT inh 12.3, SKKanGAS inh 7.0, CSC inhib -10.3, FN deposit inh -3.5, PglD DTNB -135.3 and PfHsp90 set2 -8.4.
C[C@H](CO)N1C[C@H](C)[C@H](CN(C)C(=O)Nc2ccc(C(F)(F)F)cc2)Oc2ccc(NC(=O)CCC(F)(F)F)cc2C1=O was read as PglD DTNB -2.9.

From PubChem BioAssay
